# Results published in article PMC3286593 (Cancer Chemotherapy and Pharmacology, 2011).
# Experiments:
# [1] = test system: NSCLC NCI-H460 xenograft models; settings: cited from earlier work
# [2] = test system: patients with advanced solid malignancies; experiment: Phase I 3 + 3 dose escalation: MTD and dose-limiting toxicities; assay type: in vivo, human; settings: for Pemetrexed dose at MTD: q3w; for MTD of sunitinib: with pemetrexed 500 mg/m^2 q3w
# Procedure, shortened: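 Open-label multicentre 3 + 3 escalation. […] A DLT was a grade 3/4 drug-related toxicity in cycle 1 (NCI CTCAE v3.0). MTD was the highest dose with 0/3 or ≤1/6 DLTs.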
# [3] = test system: patients with advanced solid malignancies; experiment: Dose delays, dose reductions and relative dose intensity; assay type: in vivo, human; settings: for Cycles with dose reductions: Schedule 2/1
# Procedure, shortened: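 Grade 3/4 toxicity attributed to either drug allowed intra-patient dose reduction at the investigator's discretion, up to 2 reductions per drug. […] Relative dose intensity was actual/intended dose intensity. Results were summarised descriptively per cycle and per patient.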
# [4] = test system: patients with advanced solid malignancies; experiment: Safety: adverse events; assay type: in vivo, human
# NSCLC = settings: single-agent sunitinib on Schedule 4/2; cited from earlier work
# [5] = test system: VEGFR and PDGFR phosphorylation; settings: cited from earlier work
# [6] = NSCLC expansion cohort (n = 15)
compound,measurement,setting,value
Nc1nc2[nH]cc(CCc3ccc(C(=O)N[C@@H](CCC(=O)O)C(=O)O)cc3)c2c(=O)[nH]1 [pemetrexed],Effect on antitumor activity of sunitinib,[1],enhanced its antitumor activity
same,Pemetrexed dose at MTD,[2]; with sunitinib 37.5 mg/day CDD schedule,500 mg/m^2
same,Pemetrexed dose at MTD,[2]; with sunitinib 50 mg/day Schedule 2/1,500 mg/m^2
same,Patients with a pemetrexed dose delay,[3]; CDD schedule MTD,12 patients
same,Patients with a pemetrexed dose reduction to 400 mg/m^2,[3]; CDD schedule MTD,6 patients
same,Cycles with pemetrexed dose reduction,[3]; NSCLC expansion cohort,6 cycles
same,Patients with at least one pemetrexed dose reduction to 400 mg/m^2,[3]; NSCLC expansion cohort,3 patients
same,Cycles with dose reductions,[3],3 cycles
same,Cycles with pemetrexed dose reduction,[3]; original CDD schedule MTD,13 cycles
CCN(CC)CCNC(=O)c1c(C)[nH]c(/C=C2\C(=O)Nc3ccc(F)cc32)c1C [sunitinib],Serious AEs considered related to sunitinib treatment,"[4]; CDD schedule at the MTD, one event of each in separate patients","febrile neutropenia (DLT), pancreatitis, pain, gastroenteritis, and muscular weakness"
same,Serious AEs considered related to sunitinib treatment,"[4]; Schedule 2/1, all n = 1","febrile neutropenia (DLT), tumor perforation, and pyrexia"
same,ORR,NSCLC,11.1%
same,Tumor growth,[1],decreased tumor growth
same,MTD of sunitinib,[2]; CDD schedule,37.5 mg/day
same,MTD of sunitinib,[2]; Schedule 2/1,50 mg/day
same,Target plasma concentrations required to inhibit VEGFR and PDGFR phosphorylation,[5],50 to 100 ng/mL
same,Patients with a sunitinib dose reduction to 25 mg,[3]; CDD schedule MTD,12 patients
same,Patients with at least one sunitinib dose delay,[3]; CDD schedule MTD,12 patients
same,Patients who discontinued sunitinib due to AEs,"[3]; CDD schedule MTD, abdominal pain, seizure, thrombocytopenia",Three
same,Cycles with sunitinib dose reductions,[3]; [6],22 cycles
same,Patients with at least one sunitinib dose reduction to 25 mg,[3]; [6],7 patients
same,Cycles with dose reductions,[3],6 cycles
same,Cycles with sunitinib dose reductions,[3]; original CDD schedule MTD cohort (n = 7),23 cycles
